Tn6 DDE FP = inhibitors of Tn6 peptide binding to fibrin DD(E), primary screen, biochemical, fluorescence polarization, human fibrin, Tn6 probe; hit rate 0.21% among 370,000; Fibrin DD(E) TRITC-Tn6 fluorescence polarization displacement; inhibition, % at 8.3 µM; Fibrinogen beta chain (Homo sapiens), P02675;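 active = inhibition above a per-campaign cutoff: mean of compounds within control limits plus 3 SD, cut at about 15% in these data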
ASAP1 inh = inhibitors of human ASAP1 ArfGAP activity, primary screen, biochemical, fluorescence polarization; ASAP1-stimulated ARF1 GTP hydrolysis, GDP FP detection; inhibition, % at 16.5 µM; hit rate 0.19% among 360,000; in the data active = inhibition above about 25%
Target sequence (Q9ULH1 325-724 limits assumed): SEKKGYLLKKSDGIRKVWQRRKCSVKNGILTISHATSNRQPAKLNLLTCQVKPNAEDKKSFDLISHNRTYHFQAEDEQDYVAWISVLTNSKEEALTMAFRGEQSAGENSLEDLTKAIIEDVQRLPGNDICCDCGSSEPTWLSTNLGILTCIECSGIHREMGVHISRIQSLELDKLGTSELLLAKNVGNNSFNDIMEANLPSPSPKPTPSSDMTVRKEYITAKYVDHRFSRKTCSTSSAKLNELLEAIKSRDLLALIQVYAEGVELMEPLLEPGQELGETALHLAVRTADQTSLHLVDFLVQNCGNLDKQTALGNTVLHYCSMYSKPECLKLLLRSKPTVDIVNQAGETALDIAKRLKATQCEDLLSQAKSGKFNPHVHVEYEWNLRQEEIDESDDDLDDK
ARFGAP1 inhibitor = inhibitors of rat ARFGAP1 GAP activity, primary screen, biochemical, fluorescence polarization, GDP tracer; hit rate 0.26% among 360,000; ADP-ribosylation factor GTPase-activating protein 1 (Rattus norvegicus), Q62848; inhibition, % at 16.5 µM; Arfgap1-stimulated ARF1 GTP hydrolysis, GDP FP detection;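 active = inhibition above a per-plate limit, mean inhibition of low control wells plus 3 SD, cut at about 25% in these data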
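Replicates: Single well per compound | Assay system: Truncated rat Arfgap1 GAP domain | Control set: No-Arfgap1 wells (100%) versus DMSO full-reaction wells (0%) | Times: Enzyme reaction 120 min at 25 °C after 20 min preincubation | Reagent: Human ARF1(Δ1-17)-GTP substrate | Measured by: Tracer-displacement fluorescence polarization with EDTA stop, 620/688 nm | Measure: Percent inhibition of Arfgap1-stimulated GTP hydrolysis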
DDE Tn7 FP inh = inhibitors of Tn7 peptide binding to fibrin DD(E), primary screen, biochemical, fluorescence polarization, human fibrin, Tn7 probe | hit rate 0.13% among 370,000 | FP displacement of FITC-Tn7 peptide from fibrin DD(E); 0% = median of compound wells per plate | AID 720508, 2013 | Fibrinogen beta chain (Homo sapiens), P02675 | inhibition, % at 8.3 µM;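 active = inhibition above the mean of compounds falling within the control limits plus 3 SD of them, cut at about 14% in these data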
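Assay system: human fibrin DD(E) protein / Input: 2 µM fibrin DD(E) / Benchmarks: high control of 10 µM Aha-Tn7 peptide / Measured by: fluorescence polarization of the labelled Tn7 tracer / Medium: Tris buffer with calcium and detergent, pH 7.8 / Timing: 10 min compound pre-incubation, 3 h probe incubation at room temperature / Repeats: one replicate per compound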
ARFGAP1 inh conf = ARFGAP1 inhibitor hit confirmation, biochemical, fluorescence polarization, triplicate; shares compounds with ARFGAP1 inhibitor; ARFGAP1-stimulated ARF1 GTP hydrolysis, GDP tracer FP; inhibition, % at 16.5 µM; hit rate 30% among 890;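 active = average inhibition over triplicates above the hit cutoff set in the earlier primary screen, cut at about 25% in these data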
Each line names hits and unclear results; the compound was inactive in the other large screens (follow-up assays come after a bar, where shown). In the library only some 0.74% were active in any assay of this set; here they are far more common.

C=CCN1C[C@H](COC(=O)c2ccc(C)c(C)c2)Oc2cccc(F)c2S1(=O)=O	none
CCN(Cc1ccccc1)C(=O)Nc1c(Cl)cccc1Cl	none
COc1ccc(O)c(/C=N/Nc2nc(Nc3ccccc3)nc(-n3nc(C)cc3C)n2)c1	ARFGAP1 inhibitor 39 | ARFGAP1 inh conf inactive
CN1c2ccsc2/C(=N/Nc2ccccc2)CS1(=O)=O	ARFGAP1 inhibitor 28.7 | ARFGAP1 inh conf inactive
Cc1cc(Nc2cccc(Br)c2)cc(=O)n1-c1cccc(Br)c1	none
O=C(CSc1nnc(-c2cccs2)o1)c1ccc(F)cc1	none (no result: ASAP1 inh, ARFGAP1 inhibitor)
CCOc1ccc2oc(C(=O)OCC(=O)N3CC(C)OC(C)C3)c(C)c2c1 (centres undefined)	ARFGAP1 inhibitor 26 | ARFGAP1 inh conf 33
O=C(N/N=C/c1ccccn1)c1cc(-c2ccc3ccccc3c2)n[nH]1	ARFGAP1 inhibitor 29 | ARFGAP1 inh conf 100
O=C(CCc1c[nH]c2ccccc12)Nc1ccc(Nc2ccccc2)cc1	ARFGAP1 inhibitor 27 | ARFGAP1 inh conf inactive
COc1ccc(NC(=O)N(C)C[C@H]2OCCCC[C@H](C)Oc3ccc(NC(=O)Nc4cccc5ccccc45)cc3C(=O)N([C@@H](C)CO)C[C@H]2C)cc1	none
O=C(CC1c2cc(F)ccc2C=C(c2ccsc2)N1c1ccc(C#CCCO)cc1)c1ccco1 (centres undefined)	ARFGAP1 inhibitor 25 | ARFGAP1 inh conf inactive
CC1CC(C)CN(S(=O)(=O)CC23CCC(CC2=O)C3(C)C)C1 (centres undefined)	ARFGAP1 inhibitor 25 | ARFGAP1 inh conf inactive
CN(C(=O)c1cccc(NC(=O)Cc2ccc(NC(=O)C3CCCN(C(=O)c4ccccc4)C3)cc2)c1)C1CC1 (centres undefined)	none
CCN1CCN(c2ccc(S(=O)(=O)N3CCCCC3)cc2NC(=O)/C=C/c2ccc(OC)c(OC)c2)CC1	ARFGAP1 inhibitor 30.2 | ARFGAP1 inh conf 44.9
CC(=O)Nc1ccc(NC2=CC(=O)c3ccccc3C2=O)cc1	none
COc1ccc(NC2=C(NCCO)C(=O)c3ccccc3C2=O)cc1	ARFGAP1 inhibitor 28 | ARFGAP1 inh conf inactive
COc1cccc(C2NC(=S)N(Cc3ccccc3)C(C)=C2C(C)=O)c1 (centres undefined)	none
CC(C)=CCC/C(C)=C/CN1C(=O)N(c2ccc(F)cc2)[C@H]2C[C@@H](c3ccccc3)[C@@H](C)[C@@H](C(=O)N3CCOCC3)C[C@H]21	none
CCOc1ccc(NC(=S)Nc2ccc3nsnc3c2)cc1	ARFGAP1 inhibitor 26 | ARFGAP1 inh conf inactive
O=C(Nc1ccc2nn(-c3ccccc3)nc2c1)c1ccc2c(c1)OCO2	ARFGAP1 inhibitor 25.5 | ARFGAP1 inh conf 28.0
Cc1ccsc1C(=O)OCC(=O)N1CCOCC1	ARFGAP1 inhibitor 35 | ARFGAP1 inh conf inactive
Cc1ccc2oc(=O)c3cc(C(=O)NCCCN4CCC(C)CC4)sc3c2c1	none
O=c1[nH]c(=S)[nH]c2nc(-c3ccccc3)cnc12	none
CC1(C)CC(=O)C=C(NNC(=O)c2cccnc2)C1	none
COc1ccc(C(=O)/C=C/c2ccc(O)cc2)c(O)c1C/C=C(\C)CCC=C(C)C	ARFGAP1 inhibitor 25 | ARFGAP1 inh conf inactive
CCCN(CCC)CCNC(=O)c1cc2c(-c3ccc(Cl)cc3)nn(C)c2s1	ARFGAP1 inhibitor 28 | ARFGAP1 inh conf inactive
O=C(Nc1nc(-c2ccccc2)cs1)c1cccnc1	none
CCn1c(CNC(=O)c2cccs2)nnc1SCC(=O)Nc1ccc(Cl)cc1	ARFGAP1 inhibitor 31 | ARFGAP1 inh conf inactive
Cc1ccc2nc(-c3ccco3)c(Cc3ccsc3)n2c1	none
O=C(NCc1ccco1)c1ccc(NC(=O)C2COc3ccccc3O2)cc1 (centres undefined)	ARFGAP1 inhibitor 28.8 | ARFGAP1 inh conf inactive
C[C@@H]1CN(S(=O)(=O)C(C)(C)C)[C@@H](CCO)/C1=C\CCO	none
Cc1ccc(NC(=O)N2CC(C)OC(C)C2)cc1[N+](=O)[O-] (centres undefined)	ARFGAP1 inhibitor 33 | ARFGAP1 inh conf inactive
O=C(NC1(O)C(=O)c2ccccc2C1=O)c1c(Cl)cccc1Cl	ARFGAP1 inhibitor 26 | ARFGAP1 inh conf inactive
